These results are taken from ChEMBL document CHEMBL1817648, “Synthesis and in vitro antibacterial activity of a series of novel gatifloxacin derivatives” (Eur J Med Chem, 2011).

As usually defined, the MIC is the smallest concentration in the dilution series that meets the test's criterion for growth inhibition. Broadly, the CC50 is the concentration at which the toxic effect on the cells reaches its halfway point.

Converted amounts (≈) assume the structure as drawn.

For data set [1], the system named is Enterococcus faecium. Briefly: Antibacterial activity against Enterococcus faecium 08-7 after 18 to 24 hrs by NCCLS M100-S11 two fold serial dilution method. The class given is functional.
In data set [2] the test system is Klebsiella pneumoniae. Put plainly: Antibacterial activity against Klebsiella pneumoniae 09-22 after 18 to 24 hrs by NCCLS M100-S11 two fold serial dilution method. Type of data set: functional.
Data set [3] deals with Staphylococcus aureus. Briefly: Antibacterial activity against methicillin-sensitive Staphylococcus aureus 08-1 after 18 to 24 hrs by NCCLS M100-S11 two fold serial dilution method. The class given is functional.
The test system of data set [4] is Escherichia coli. Briefly: Antibacterial activity against Escherichia coli 08-22 after 18 to 24 hrs by NCCLS M100-S11 two fold serial dilution method. Type of data set: functional.
The test system of data set [5] is Enterococcus faecalis. Put plainly: Antibacterial activity against Enterococcus faecalis 08-12 after 18 to 24 hrs by NCCLS M100-S11 two fold serial dilution method. Type of data set: functional.
Data set [6] concerns Escherichia coli. Briefly: Antibacterial activity against Escherichia coli ATCC 25922 after 18 to 24 hrs by NCCLS M100-S11 two fold serial dilution method. Type of data set: functional. The conditions noted are these: ATCC25922.
Data set [7] concerns Staphylococcus aureus. Briefly: Antibacterial activity against Staphylococcus aureus ATCC 25923 after 18 to 24 hrs by NCCLS M100-S11 two fold serial dilution method. The class given is functional. The conditions noted are these: ATCC25923.
Data set [8] relates to Enterococcus faecium. Briefly: Antibacterial activity against Enterococcus faecium 08-2 after 18 to 24 hrs by NCCLS M100-S11 two fold serial dilution method. The class given is functional.
Data set [9] deals with Klebsiella pneumoniae. Briefly: Antibacterial activity against Klebsiella pneumoniae 09-23 after 18 to 24 hrs by NCCLS M100-S11 two fold serial dilution method. The class given is functional.
In data set [10] the test system is Escherichia coli. Briefly: Antibacterial activity against Escherichia coli 08-21 after 18 to 24 hrs by NCCLS M100-S11 two fold serial dilution method. Type of data set: functional.
The subject of data set [11] is Pseudomonas aeruginosa. Put plainly: Antibacterial activity against Pseudomonas aeruginosa 09-33 after 18 to 24 hrs by NCCLS M100-S11 two fold serial dilution method. The class given is functional.
Data set [12] relates to Pseudomonas aeruginosa. Briefly: Antibacterial activity against Pseudomonas aeruginosa 09-32 after 18 to 24 hrs by NCCLS M100-S11 two fold serial dilution method. Type of data set: functional.
In data set [13] the test system is Staphylococcus epidermidis. Put plainly: Antibacterial activity against methicillin-resistant Staphylococcus epidermidis 09-4 after 18 to 24 hrs by NCCLS M100-S11 two fold serial dilution method. Type of data set: functional. The essentials:
(§1)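 Two-fold serial dilution in agar medium. MIC read as the lowest concentration giving complete inhibition of bacterial growth after incubation at 35 °C for 18–24 h.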

Data set [14] relates to Enterococcus faecalis. Put plainly: Antibacterial activity against Enterococcus faecalis 08-10 after 18 to 24 hrs by NCCLS M100-S11 two fold serial dilution method. Type of data set: functional.
The test system of data set [15] is Staphylococcus epidermidis. Briefly: Antibacterial activity against methicillin-sensitive Staphylococcus epidermidis 09-3 after 18 to 24 hrs by NCCLS M100-S11 two fold serial dilution method. Type of data set: functional. The method in brief: as §1
Data set [16] deals with Staphylococcus aureus. Put plainly: Antibacterial activity against methicillin-resistant Staphylococcus aureus 08-1 after 18 to 24 hrs by NCCLS M100-S11 two fold serial dilution method. Type of data set: functional. The method in brief: as §1
Data set [17] deals with Staphylococcus epidermidis. Put plainly: Antibacterial activity against methicillin-sensitive Staphylococcus epidermidis 09-6 after 18 to 24 hrs by NCCLS M100-S11 two fold serial dilution method. Type of data set: functional. The essentials:
as §1

For data set [18], the system named is Streptococcus pneumoniae. Put plainly: Antibacterial activity against Streptococcus pneumoniae 08-4 after 18 to 24 hrs by NCCLS M100-S11 two fold serial dilution method. Type of data set: functional.
A short description of data set [19]: Cytotoxicity against african green monkey Vero cells after 72 hrs by MTT assay. The class given is cell-based. The conditions noted are these: chlorocebus sabaeus. The method in brief:
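Vero cells were kept in Minimum Essential Medium with Earle's salts plus 10% fetal bovine serum at 37 °C under 5% CO₂. Cells were seeded at 1 × 10⁴ per well and allowed to recover 24 h. Medium was then replaced with assay medium containing compound or no drug, and cells were exposed for 72 h. CC₅₀ is the 50% cellular cytotoxic concentration.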
(In general: Tetrazolium assays rely on reduction of a dye to a coloured formazan, in cell work by metabolically active cells.)

Data set [20] relates to Pseudomonas aeruginosa. Put plainly: Antibacterial activity against Pseudomonas aeruginosa ATCC 27853 after 18 to 24 hrs by NCCLS M100-S11 two fold serial dilution method. Type of data set: functional.
The test system of data set [21] is Streptococcus pneumoniae. Put plainly: Antibacterial activity against Streptococcus pneumoniae 08-2 after 18 to 24 hrs by NCCLS M100-S11 two fold serial dilution method. Type of data set: functional.
In data set [22] the test system is Pseudomonas aeruginosa. Briefly: Antibacterial activity against Pseudomonas aeruginosa 09-34 after 18 to 24 hrs by NCCLS M100-S11 two fold serial dilution method. Type of data set: functional.

In the case of `C[C@H]1COc2c(N3CCN(C)CC3)c(F)cc3c(=O)c(C(=O)O)cn1c23.C[C@H]1COc2c(N3CCN(C)CC3)c(F)cc3c(=O)c(C(=O)O)cn1c23.O` [LEVOFLOXACIN], the MIC with Enterococcus faecium [1] stood at 8 µg/mL; with Klebsiella pneumoniae [2], 16 µg/mL; against Staphylococcus aureus [3], 0.25 µg/mL; in the data set with Escherichia coli [4], 4 µg/mL; in the data set with Enterococcus faecalis [5] it was 8 µg/mL; in the data set on Escherichia coli [6], 2 µg/mL. The MIC against Staphylococcus aureus [7] came out at 0.25 µg/mL; against Enterococcus faecium [8], 4 µg/mL; against Klebsiella pneumoniae [9], 8 µg/mL; against Escherichia coli [10] it was 8 µg/mL; against Pseudomonas aeruginosa [11] it was 8 µg/mL; in the data set on Pseudomonas aeruginosa [12], 16 µg/mL. Moreover, the MIC in [13] was determined as 0.5 µg/mL; in the data set with Enterococcus faecalis [14] it was 8 µg/mL; in data set [15], 0.06 µg/mL; against Staphylococcus aureus [16], 0.06 µg/mL; in data set [17] it was 2 µg/mL.

With `COC(=O)CN1CCN(c2c(F)cc3c(=O)c(C(=O)O)cn(C4CC4)c3c2OC)CC1C` (stereo not given), the MIC against Streptococcus pneumoniae [18] was over 128 µg/mL; against Enterococcus faecium [1], over 128 µg/mL; with Klebsiella pneumoniae [2] it was 128 µg/mL (≈ 286 µM); in the data set on Staphylococcus aureus [3], 32 µg/mL (≈ 71.5 µM); against Escherichia coli [4], over 128 µg/mL; with Enterococcus faecalis [5], over 128 µg/mL. The MIC in the data set with Escherichia coli [6] was 128 µg/mL (≈ 286 µM); against Staphylococcus aureus [7], 8 µg/mL (≈ 17.9 µM); with Enterococcus faecium [8], over 128 µg/mL; in the data set with Klebsiella pneumoniae [9], over 128 µg/mL; in the data set on Escherichia coli [10], over 128 µg/mL; against Pseudomonas aeruginosa [11], 128 µg/mL (≈ 286 µM). Further, the MIC in the data set on Pseudomonas aeruginosa [12] was 128 µg/mL (≈ 286 µM); in data set [13], 32 µg/mL (≈ 71.5 µM); against Pseudomonas aeruginosa [20], 128 µg/mL (≈ 286 µM); in the data set with Enterococcus faecalis [14], over 128 µg/mL; in data set [15], 32 µg/mL (≈ 71.5 µM); in the data set on Staphylococcus aureus [16] it was 128 µg/mL (≈ 286 µM). Besides, the MIC is over 128 µg/mL in the data set with Streptococcus pneumoniae [21], 32 µg/mL (≈ 71.5 µM) in [17] and over 128 µg/mL in the data set with Pseudomonas aeruginosa [22]. The CC50 at 72 h in data set [19] was determined as 500 µg/mL (≈ 1120 µM).

In the case of `COc1c(N2CCNC(C)C2)c(F)cc2c(=O)c(C(=O)O)cn(C3CC3)c12` (stereo not given) [GATIFLOXACIN], the MIC in the data set with Streptococcus pneumoniae [18] worked out at 0.25 µg/mL (≈ 0.666 µM); against Enterococcus faecium [1] it was 4 µg/mL (≈ 10.7 µM); in the data set on Klebsiella pneumoniae [2], 0.125 µg/mL (≈ 0.333 µM); against Staphylococcus aureus [3], 0.06 µg/mL (≈ 0.16 µM); against Escherichia coli [4], 4 µg/mL (≈ 10.7 µM); in the data set with Enterococcus faecalis [5] it was 2 µg/mL (≈ 5.33 µM). Also, the MIC against Escherichia coli [6] is 2 µg/mL (≈ 5.33 µM); in the data set with Staphylococcus aureus [7] it was 0.125 µg/mL (≈ 0.333 µM); against Enterococcus faecium [8] it was 2 µg/mL (≈ 5.33 µM); against Klebsiella pneumoniae [9], 2 µg/mL (≈ 5.33 µM); in the data set on Escherichia coli [10] it was 4 µg/mL (≈ 10.7 µM); with Pseudomonas aeruginosa [11] it was 4 µg/mL (≈ 10.7 µM). Also, the MIC with Pseudomonas aeruginosa [12] stood at 8 µg/mL (≈ 21.3 µM); in data set [13], 0.25 µg/mL (≈ 0.666 µM); against Pseudomonas aeruginosa [20], 1 µg/mL (≈ 2.66 µM); in the data set on Enterococcus faecalis [14], 4 µg/mL (≈ 10.7 µM); in data set [15], 0.25 µg/mL (≈ 0.666 µM); in the data set on Staphylococcus aureus [16] it was 0.125 µg/mL (≈ 0.333 µM). In addition, the MIC in the data set on Streptococcus pneumoniae [21] worked out at 4 µg/mL (≈ 10.7 µM); in data set [17], 8 µg/mL (≈ 21.3 µM); in the data set with Pseudomonas aeruginosa [22] it was 1 µg/mL (≈ 2.66 µM).

For the compound `CCOC(=O)CCN1CCN(c2c(F)cc3c(=O)c(C(=O)O)cn(C4CC4)c3c2OC)CC1C` (stereo not given), the minimum inhibitory concentration (MIC) in the data set on Streptococcus pneumoniae [18], against Enterococcus faecium [1], against Klebsiella pneumoniae [2], with Staphylococcus aureus [3], in the data set on Escherichia coli [4] and against Enterococcus faecalis [5] was over 128 µg/mL in each case. Also, the MIC in the data set on Escherichia coli [6] is 128 µg/mL (≈ 269 µM); in the data set with Staphylococcus aureus [7], 128 µg/mL (≈ 269 µM); with Enterococcus faecium [8], over 128 µg/mL; against Klebsiella pneumoniae [9], over 128 µg/mL; with Escherichia coli [10], over 128 µg/mL; in the data set on Pseudomonas aeruginosa [11], over 128 µg/mL. For the same compound, the MIC is over 128 µg/mL against Pseudomonas aeruginosa [12]; over 128 µg/mL in [13]; 128 µg/mL (≈ 269 µM) in the data set with Pseudomonas aeruginosa [20]; over 128 µg/mL in the data set with Enterococcus faecalis [14]; over 128 µg/mL in data set [15]; over 128 µg/mL against Streptococcus pneumoniae [21]. In addition, the MIC (in data set [17]; against Pseudomonas aeruginosa [22]) was over 128 µg/mL throughout.
